STAT3 inh – reduces IL-6 driven STAT3 reporter signal; U3A cells, IL-6 STAT3-luciferase reporter, luminescence; host cell line lacks STAT1; inhibition, % at 5.5 µM; hit rate 0.89% among 190,000;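 active = inhibition above the mean inhibition across all screened compounds plus 3 SD, cut at about 44% in these data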;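 note: 0% = DMSO only wells and 100% = 100 µM nifuroxazide control wells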
STAT1 blocker – inhibitors of IFN-gamma induced STAT1 signaling | inhibition, % at 5.5 µM | NIH 3T3 STAT1-luciferase reporter, luminescence | hit rate 0.35% among 200,000;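 active = inhibition above a set limit, the mean inhibition across all tested compounds plus 3 SD, cut at about 34% in these data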;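 note: 0% = IFN-gamma with DMSO and 100% = IFN-gamma with 300 µM nifuroxazide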
STAT3 act – activators of IL-6 induced STAT3 signaling. hit rate 0.91% among 190,000. AID 871. U3A cells, IL-6 STAT3-luciferase reporter, luminescence; 100% = signal with IL-6 EC80 alone. activation (% of control), % at 5.6 µM;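 active = activation above the screen-wide mean of compound activation plus 3 SD, cut at about 130% in these data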;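 note: 0% = background luminescence of wells with medium and substrate only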
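Test system: STAT3-luciferase reporter U3A cells; Detection: reporter luminescence signal; Times: 1 h compound pre-exposure, 6 h IL-6 stimulation, 37 °C; Benchmarks: IL-6-only high control; Also added: IL-6 stimulus at 33 ng/mL final.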
PPC-1+TRAIL kill – kills PPC-1 cancer cells in the presence of TRAIL | PPC-1 cells + TRAIL, ATPLite viability luminescence | cell killing (% activity), % at 4 µM or 5 µM | AID 1443 | hit rate 0.41% among 220,000;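 active = cell killing above 50% in the first pass at 4 µM, then a duplicate retest at 5 µM averaging 50% or more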;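 note: plate controls were cells with TRAIL plus DMSO for no effect and medium-only wells lacking cells for full effect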
C8 TRAIL sens – sensitizes caspase-8 expressing cells to TRAIL | NB7+C8 cells + TRAIL, ATPlite viability luminescence | inhibition (viability loss, TRAIL sensitization), % at 10 µM | hit rate 1% among 360,000 | AID 624354;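 active = compounds causing at least 50% loss of cell viability in the single-dose screen, relative to plate controls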
An asterisk follows results filed as active; . = no result given; ! = not confirmed by another sample. An excerpt weighted towards active compounds, which were near 1.8% of everything screened.

SMILES	STAT3 inh	STAT1 blocker	STAT3 act	PPC-1+TRAIL kill	C8 TRAIL sens
Cc1ccccc1Nc1c(-c2ccc(N3CCOCC3)cc2)nc2cnccn12	.	.	.	34	48*
Cc1cnc(C(=O)N2CCc3c([nH]c4ccccc34)C2c2ccc(F)cc2)cn1 (stereo not given)	-12	-7	116	10	9
Cc1cc(C)c2oc(-c3cccc(N)c3)nc2c1	.	.	.	.	16
O=C(Nc1ccccn1)c1ccc2c(=O)n3c(nc2c1)CCCCC3	.	.	.	.	60*
COc1ccc(NC(=O)C(=O)NCC2CCCN2S(=O)(=O)c2cccs2)cc1 (stereo not given)	.	.	.	.	26
NC(=O)c1oc2ccccc2c1NC(=O)c1ccc([N+](=O)[O-])o1	.	.	.	.	74*
COc1ccc(CCNC(=O)C(F)(F)F)cc1S(N)(=O)=O	.	.	.	.	2
CCN1CCN(Cc2ccc(NC(=O)c3ccc(C)c(NC(=O)c4cc(-c5ccc(Br)cc5)n[nH]4)c3)cc2C(F)(F)F)CC1	.	.	.	18	32
Cc1ccc(CSc2nnc(-c3cccnc3)o2)cc1	12	0	96	-8	54*
CCCOc1ccc(-c2cn3ccccc3n2)cc1[N+](=O)[O-]	22	-22	85	47	62*
Cc1nc(-c2ccc(NC(=O)CC(C)C)cc2)cs1	27	-32	79	27	53*
CCCCn1c(CCC)nc([N+](=O)[O-])c1Sc1ccc(Cl)cn1	9	34*	95	8	7
O=C1/C(=C\c2cccs2)Sc2ccc3ccccc3c21	-94	-6	180*	12	37
Cn1cccc1/C=C1\CCc2ccccc2C1=O	89*	58*	27	8	61*
CCOc1cccc2sc(N(CCCN(C)C)C(=O)c3ccc(S(=O)(=O)N(C)Cc4ccccc4)cc3)nc12	.	.	.	.	51*
CC(=O)C[C@H](O)CC(=O)[C@@H]1OC(=O)CCCCCCCCc2ccccc21	.	.	.	.	-1
Cc1ccc(NC(=O)CSc2nn(-c3ccccc3)c(=S)s2)cc1S(=O)(=O)N(C)C	25	10	80	-12	66*
CC1CCCC(C)N1CC(O)Cn1c2ccccc2c2ccccc21 (stereo not given)	.	.	.	.	-7
COc1ccc2nc(C)cc(Nc3ccc(N4CCOCC4)cc3)c2c1	6	-9	102	27	9
COc1ccc(OCCCC(=O)Nc2ccc(S(=O)(=O)N3CCOCC3)cc2)cc1	.	.	.	.	-4
COc1ccc2cc(/C=C/C(=O)c3ccco3)c(Cl)nc2c1	-10	-13	109	22	.
C/C(=N\N1CCN(C2c3ccccc3-c3ccccc32)CC1)c1cccnc1	12	-5	95	1	4
O=C(Nc1ccn(CCCNCC(c2ccccc2)c2ccccc2)c(=O)n1)OCc1ccccc1	.	.	.	.	7
N#Cc1c(N2CCSCC2)nsc1-c1ccccc1Cl	.	.	.	.	-6
O=C1CCCCC1Sc1nnc(-c2ccc3c(c2)OCO3)o1 (stereo not given)	105*	87*	13	6	53*
SMILES	STAT3 inh	STAT1 blocker	STAT3 act	PPC-1+TRAIL kill	C8 TRAIL sens
O=C(CN1CCN(c2ccc(O)cc2)CC1)Nc1ccc(S(=O)(=O)N2CCCC2)cc1	.	.	.	.	-8
Cc1ccc(S(=O)(=O)N2CCOCC2)cc1NC(=O)CSc1nnnn1C1CC1	.	.	.	.	5
O=C1c2ccccc2C(=O)C1(CO)c1ccc(OC(F)F)cc1	.	.	.	.	79*
Cc1nc(-[n+]2nc(-c3ccncc3)nn2-c2ccccc2)sc1C	.	.	.	.	-11
Cc1ccc(C)c(NC(=O)Cn2ccn(-c3ccc4c(c3)OCO4)c(=O)c2=O)c1	.	.	.	.	5
COC(=O)c1ccc(NC(=O)C(=O)c2cccn2C)cc1	79*	47*	36	18	62*
CC(=O)Nc1ccc(CNc2nc(NC(C)C)nc3cc(-c4ccccc4)sc23)cc1	.	.	.	.	31
Cc1cn([C@H]2C[C@H](O)[C@@H](CNCc3cccn3-c3nccs3)O2)c(=O)[nH]c1=O	.	.	.	.	-4
C(=Cc1c[nH]c2ccccc12)c1nccc2ccccc12	.	.	.	.	73*
CC(N)c1csc(Nc2ncccn2)n1 (stereo not given)	.	.	.	.	-9
CCCC1=NN2C(=N)/C(=C\c3ccc(OCCOc4ccc(NC(C)=O)cc4)c(OC)c3)C(=O)N=C2S1	.	.	.	.	-13
CC12CCC(C(=O)N(c3nccs3)C1=O)C2(C)C (stereo not given)	.	.	.	.	-1
O=S(=O)(c1ccc(F)c(F)c1)N1CCCCCCC1	.	.	.	.	1
Cc1cc2sc3ccc(C#CC4(O)CCCCC4)cc3c(=O)c2cc1C	.	.	.	.	88*
OC(c1ccccc1)(c1ccccc1)C1CCN(CCCOc2ccc3c(c2)CCCC3)CC1	.	.	.	.	66*
Cc1ccc2c(n1)sc1c(-c3ccccc3)c(C#N)c(N)nc12	-35	0	135*	35	13
CCOCc1nc(N)nc(N)c1-c1cccc(Cl)c1	.	.	.	.	56*
COc1cccc(N2CCN(C(=O)CCNS(=O)(=O)c3ccc(F)c(F)c3)CC2)c1	.	.	.	.	-6
O=C(NCc1ccccc1Cl)c1cccc2c1C(=O)c1ccc(-c3ccc(OC(F)(F)F)cc3)cc1S2(=O)=O	.	.	.	.	54*
CCCC(C(=O)Nc1ccc(S(=O)(=O)N2CCCC2)cc1)c1ccccc1 (stereo not given)	.	.	.	.	19
COC(=O)c1cccc(NC(=O)/C=C/c2ccc3c(c2)OCO3)c1	18	8	83	48	85*
Nc1cccc(-c2nc3ccc(C(=O)c4ccccc4)cc3[nH]2)c1	.	.	.	.	63*
COc1ccc(CN(CCC(c2ccccc2)c2ccc(OC(C)C)cc2)C(=O)CCl)cc1OC (stereo not given)	5	3	99	4	96*
CCOc1ccc(C(=O)Nn2cnnc2)cc1	3	0	103	18	2
COc1ccc(NC(=O)N(C)C[C@H]2OCCCC[C@@H](C)Oc3ccc(N(C)C)cc3C(=O)N([C@H](C)CO)C[C@@H]2C)cc1	.	.	.	.	7
S=C(Nc1ccc(Cl)cc1)c1nc2ccccc2[nH]1	1	-76	100	26	69*
C=CCOc1ccc(C(c2c(O)nc(SC)[nH]c2=O)c2c(O)nc(SC)[nH]c2=O)cc1	.	.	.	.	12
